# Assay outcomes deposited in PubChem BioAssay by The Scripps Research Institute Molecular Screening Center.
# Compounds with a hit are over-represented: about 3.1% of the library has one in this group of screens.
# OX1R antag-1: OX1R (human) antagonism. O43613. OX1R-expressing cells, FRET antagonist read-out. inhibition, % at 6.6 µM. actives 1.8% (n = 330,000). AID 485270; in the data active means inhibition mostly above about 38%, no sharp cut-off; inactive means mostly below about 40%;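 further: 0% = agonist challenge alone and 100% = reference antagonist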
# Target sequence (O43613 whole entry, looked up): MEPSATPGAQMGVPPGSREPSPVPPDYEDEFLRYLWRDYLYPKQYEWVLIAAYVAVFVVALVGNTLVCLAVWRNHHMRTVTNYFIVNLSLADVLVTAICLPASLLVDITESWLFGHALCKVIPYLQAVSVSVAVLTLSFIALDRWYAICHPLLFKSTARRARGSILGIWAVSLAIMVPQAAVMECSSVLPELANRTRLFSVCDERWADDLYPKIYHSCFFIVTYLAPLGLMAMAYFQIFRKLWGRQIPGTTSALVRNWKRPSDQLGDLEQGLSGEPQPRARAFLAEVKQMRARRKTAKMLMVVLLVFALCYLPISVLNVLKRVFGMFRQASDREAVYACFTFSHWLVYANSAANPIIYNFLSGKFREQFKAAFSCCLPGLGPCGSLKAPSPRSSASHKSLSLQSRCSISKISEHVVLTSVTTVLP
# GalR3 antagonist: human GalR3 antagonism | O60755 | HEK293 GalR3-CNG cAMP membrane potential fluorescence; galR3 body fused to GalR1 C-terminus | inhibition, % at 3 µM | actives 0.44% (n = 360,000) | AID 651719;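 active means inhibition above the screen-wide average plus 3 SD, cut at about 13% in these data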;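 further: forskolin and galanin both at EC90 stimulate the cells; cAMP rise reported by CNG channel membrane potential dye signal; 0% = forskolin plus galanin with DMSO and 100% = forskolin alone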
# OX1R antag-2: antagonists of human orexin 1 receptor. O43613. CHO/OX1R cells, Fluo-8 calcium fluorescence, orexin A. inhibition, % at 5 µM. actives 0.43% (n = 330,000). AID 434989;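 active means inhibition above its plate's threshold, mean inhibition of all tested compounds on the plate plus 3 SD, cut at about 37% in these data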;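 further: 0% = orexin A challenge wells and 100% = SB-334867-A antagonist wells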
# CHO parental Ca: signal in parental CHO cells, OX1R antagonist counter-screen. parental CHO-K1, ATP-induced calcium, Fluo-8 fluorescence. inhibition, % at 5.6 µM. actives 0.63% (n = 330,000);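 active means inhibition above that plate's mean sample inhibition plus 3 SD, cut at about 26% in these data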;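 further: 0% = ATP-challenged DMSO wells and 100% = DMSO wells without ATP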
#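 Material – parental CHO cells · Reagent – ATP stimulus · Compound – single nominal dose of 5.6 µM per compound · Detection – Fluo-8 fluorescence · Read-out basis – percent inhibition of calcium signal · Controls – ATP-challenged DMSO wells low, unchallenged DMSO wells high · Repeats – no replicates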
# GPR7 antag: blocks human GPR7 receptor signaling. AID 1861. actives 1.1% (n = 290,000). GPR7-expressing cells, fluorescence antagonist assay. inhibition, % at 4.4 µM. P48145; in the data active means inhibition above about 16%, passing the limit was not always enough;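 further: cells stimulated with the agonist NPW; 0% = agonist with vehicle and 100% = vehicle without agonist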
# * = called active by the depositor; . = no result given.
SMILES,OX1R antag-1,GalR3 antagonist,OX1R antag-2,CHO parental Ca,GPR7 antag
O=C(O)C1CSCN1S(=O)(=O)c1cccc2nsnc12 (stereo not drawn),40.8*,-6.1,-6.2,1.0,.
Brc1ccccc1OCCCCn1cnc2ccccc21,34.6*,0.2,19.2,65.6*,6.2
O=C(NC1CCN(Cc2ccccc2)CC1)C1CCN(S(=O)(=O)c2cccc3nsnc23)CC1,71.1*,-4.8,-19.6,-16.5,-3.6
CCc1ccc(S(=O)(=O)/N=C2\C=C(Nc3cccc(C(=O)O)c3)C(=O)c3ccccc32)cc1,45.6*,-9.9,-12.7,-7.1,-15.7
O=[N+]([O-])c1ccc(-c2ccc(C=Nc3cccc4ccccc34)o2)cc1,47.9*,-3.4,-2.6,4.9,-3.4
O=C(CN(Cc1ccccc1Cl)C(=O)CCC(=O)Nc1nccs1)NCC1CCCO1 (stereo not drawn),20.1,-6.0,-28.2,-10.1,4.6
Cc1cccn2c(=O)c3cc(C(=O)NCC4CCCO4)c(=N)n(CCc4ccccc4)c3nc12 (stereo not drawn),50.9*,-7.5,-25.7,-3.7,1.4
O=C(CN1CC(c2ccccc2)CC1=O)OCc1cccc(Br)c1 (stereo not drawn),7.7,0.6,-20.3,-17.8,4.9
COc1ccc(C(=O)Nc2ccc3ccccc3n2)c(OC)c1OC,57.1*,-0.3,-1.2,-17.3,-3.5
CC(=O)OCC1OC(c2ccccc2)C(OC(C)=O)C(OC(C)=O)C1OC(C)=O (stereo not drawn),0.8,-1.8,-5.6,-15.9,-16.2
Oc1ccc(-c2csc(-c3cccnc3)n2)cc1O,9.9,7.1,-18.8,-17.7,13.5
CC(=O)OCCNc1cc(SCc2ccco2)c2nonc2c1[N+](=O)[O-],46.2,.,-5.6,-1.1,-7.6
Oc1[nH]c2ccccc2c1C=Nc1ccc2c(c1)OCO2,58.8*,-3.7,-3.2,-11.5,-11.7
Cc1[nH]c2ccccc2c1/C=N/NC(=O)c1cc(C(C)C)[nH]n1,44.5*,-2.0,0.6,-7.7,-11.2
O=C(N[C@H](C(=O)N1CCC[C@H]1C(=O)NC1CCCC1)C1CCCCC1)c1nccs1,.,-6.2,.,.,.
Cc1ccccc1C(=O)Nc1ccnn1C1CCN(Cc2cccnc2)CC1,17.3,-1.5,-20.5,-6.2,-8.0
N#C/C(=C/c1ccc(N2CCCCC2)o1)C(=O)Nc1ccc(Cl)cc1,18.6,-5.2,99.0*,77.4*,10.4
COc1ccc(S(=O)(=O)N2CCC(C(=O)N[C@@H](C)C(=O)NC3CCCC3)CC2)cc1,2.2,-6.1,7.2,5.6,-6.9
CCCC[C@@H]1CNCCN1CCc1cc(C(F)(F)F)cc(C(F)(F)F)c1,27.2,0.2,-28.3,-12.0,.
c1ccc(-c2cnc(-c3ccccc3)nn2)cc1,25.6,0.6,10.1,-6.4,.
CC(C)NC(=O)C1(C)CSCC(=O)N1Cc1cccs1 (stereo not drawn),.,-5.7,.,.,.
Cc1cccc(N2CCN(S(=O)(=O)c3ccc4c(c3)CCC(=O)N4)CC2C)c1 (stereo not drawn),27.3,-4.0,-6.7,39.9*,-15.8
CCc1ccc(-c2cnc3nc[nH]c(=O)c3n2)cc1,43.5*,-3.8,-9.0,-9.9,.
O=C(NCC1COc2ccccc2O1)c1cccc(S(=O)(=O)NCc2ccccc2)c1 (stereo not drawn),51.2*,-3.0,-9.2,-9.8,.
COc1ccc(CN(CCC(C)C)S(=O)(=O)c2ccccc2Br)c(OC)c1,37.8*,-5.1,41.7,-27.5,.
SMILES,OX1R antag-1,GalR3 antagonist,OX1R antag-2,CHO parental Ca,GPR7 antag
CSc1ccccc1NC(=O)CN(C)C(=O)CNC(=O)c1ccc(Oc2ccccc2)cc1,.,-4.0,.,.,.
O=C(Nc1ccccc1F)c1ccc(CNS(=O)(=O)c2cccc(C(F)(F)F)c2)cc1,5.9,0.8,-13.8,69.2*,-0.6
COC(=O)c1cc(=O)nc(NN=C(C)C)s1,.,-6.8,.,.,.
O=S1(=O)c2cc(Cl)ccc2N2CCC[C@@H]2CN1Cc1ccc(Cl)c(Cl)c1,.,-6.2,.,.,.
O=C(COC(=O)c1ccc([N+](=O)[O-])s1)NNC(=O)c1ccccc1,56.7*,.,4.8,2.9,.
O=C(N/N=C/c1ccc([N+](=O)[O-])o1)C1CCCC1,91.2*,-2.1,-16.5,8.5,-11.0
O=C(N/N=C/c1cc(Br)c(Br)o1)c1cc2ccccc2o1,62.5*,-2.1,-2.1,15.3,7.9
O=C(CNC(=O)c1ccccc1Br)Nc1cccc(S(=O)(=O)Nc2ccccc2Cl)c1,.,4.2,.,.,.
CC(C)c1ccc(/C=C/C(=O)Nc2ccc(CN3CCOCC3)cc2)cc1,6.7,-3.6,-14.3,-20.4,8.6
CCN(CC)C(=O)Cn1c(C)c(/C=C/c2cc[n+](C)cc2)c2ccccc21,71.9*,-5.5,-1.0,-16.2,-3.0
CCC(CC)=NNc1ccc([N+](=O)[O-])cc1[N+](=O)[O-],39.0,-5.7,-20.2,-4.8,-9.1
COc1ccccc1CNC(=O)CSc1ccc(-c2ccccn2)nn1,11.5,-1.5,-18.4,-16.8,-5.8
CC(C)C(NS(=O)(=O)c1ccccc1)C(=O)NC1CCCC1 (stereo not drawn),13.1,0.9,-3.3,-7.2,-17.3
CC(C)C[C@H](NC(=O)c1nc[nH]c1C(=O)NCCCCCNC(=O)OC(C)(C)C)C(=O)OCc1ccccc1,17.6,-8.3,-3.5,11.3,-28.2
O=C(Nc1ncc(Cc2ccc(SC(F)F)cc2)s1)c1ccc(OC(F)F)cc1,28.8,9.9,61.1*,23.4,7.9
N#Cc1cccc(S(=O)(=O)N2CCN(c3ccnc4cc(Cl)ccc34)CC2)c1,8.9,-3.6,2.1,9.2,11.4
Cc1ccc(NC(=O)Nc2ccno2)cc1,13.3,-1.7,-9.0,-3.9,-15.9
CCC(CC)C(=O)Nc1cccc(C(=O)Nc2nccs2)c1,11.8,-3.3,-14.3,-15.1,-7.3
Cc1cccn2c(=O)c3cc(C(=O)NCc4cccnc4)c(=N)n(C(C)C)c3nc12,40.7*,-3.0,-15.6,13.6,7.8
COc1ccc(NC(=O)c2ccc(-c3c(C)noc3C)c3ccoc23)cc1,.,-8.6,.,.,.
CSc1nsc(N/N=C/c2ccc3c(c2)OCO3)c1C#N,41.1*,-2.0,8.2,12.2,-0.9
CNC(=O)c1cc2c(ccc3ccccc32)o1,19.6,-8.1,-23.6,-0.6,-9.3
CC(NCc1ccccc1Cl)C(=O)Nc1ccc(C#N)cc1 (stereo not drawn),3.6,2.2,-18.8,-16.1,18.4*
CCCCCCCCN1C(=O)[C@@H](CC(=O)N2CCN(C(=O)c3ccco3)CC2)C[C@@]2(C(=O)OC)C1=C[C@H](C1CCCC1)O[C@@H]2C,.,-2.7,.,.,.
COc1cccc(NC(=O)N(C)C[C@H]2OCc3cn(nn3)CCCC(=O)N([C@H](C)CO)C[C@@H]2C)c1,.,-4.7,.,.,.
Cc1cc(C)n(CC(=O)N/N=C/c2ccc([N+](=O)[O-])s2)n1,57.9*,-3.7,-10.1,-4.4,-3.4
O=C(CSc1nc2ccccc2c(=O)n1-c1ccc(F)cc1F)NC1CCS(=O)(=O)C1 (stereo not drawn),.,-4.3,.,.,.
Cc1ccccc1C(=O)c1cccn1CC(=O)NCC(C)c1ccccc1 (stereo not drawn),38.9*,-8.3,15.8,-23.4,-3.4
Cc1ccc(S(=O)(=O)NC2CCCC2)cc1C,12.0,-1.5,-0.3,-0.5,1.6
CCSc1nsc(NC(=O)Nc2ccccc2F)n1,33.6,-14.0,4.1,20.3,1.2
